Screening results (PubChem BioAssay)
L929 necroptosis – inhibitors of zVAD-triggered necroptosis, primary screen, L929 cells. viability rescue, % at 10 µM. hit rate 0.38% among 220,000. L929 zVAD necroptosis rescue, ATP luminescence, 24 h; with zVAD 60 µM;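 active = activation, scaled between plate controls, above about 75%, limit read from the data; inactive = activation under that limit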
Rad51 HR inh – human RAD51 strand exchange inhibitors, primary screen, biochemical, fluorescence; AID 1385, 2008; DNA repair protein RAD51 homolog 1 (Homo sapiens), Q06609; inhibition, % at 10 µM; hRad51 DNA strand exchange, fluorescence dequenching; hit rate 0.085% among 200,000;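 active = inhibition above 40% at the single screening dose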
Target sequence (Q06609 whole entry, looked up): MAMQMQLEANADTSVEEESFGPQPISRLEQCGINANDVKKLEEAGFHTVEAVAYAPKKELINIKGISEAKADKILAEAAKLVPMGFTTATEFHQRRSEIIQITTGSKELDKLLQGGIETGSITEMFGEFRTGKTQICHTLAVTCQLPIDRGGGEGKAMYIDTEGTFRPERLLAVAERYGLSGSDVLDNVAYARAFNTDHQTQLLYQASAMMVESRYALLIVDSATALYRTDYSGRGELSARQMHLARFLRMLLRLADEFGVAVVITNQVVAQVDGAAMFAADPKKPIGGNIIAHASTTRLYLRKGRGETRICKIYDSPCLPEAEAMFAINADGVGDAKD
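Read-out basis: percent inhibition relative to plate controls and blanks / Assay system: human Rad51 nucleoprotein filaments preassembled on unlabelled ssDNA / Timing: filaments 15 min 37 °C, then compound 30 min / Control set: per-plate controls and blanks / Technique: fluorescence dequenching at 485/520 nm / Compound: 10 µM final, single point / Also added: Fluorescein- and BHQ1-tagged 47-mer duplex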
Mdm2 ligase inh – MDM2-luciferase reporter signal enhancers, primary screen, MDM2 E3 ligase inhibitor project, cell-based, luminescence, 1536-well; E3 ubiquitin-protein ligase Mdm2 (Homo sapiens), Q00987; cell-based MDM2 ubiquitination luciferase reporter, 2 h; 0 = plate control, 100 = twice control, blank-subtracted; signal enhancement, % at 5 µM; hit rate 0.11% among 210,000; AID 1230, 2008;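 active = signal enhancement of 30% or more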;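 also: luminescence tracks abundance of the self-degrading MDM2-luciferase fusion protein; higher signal means inhibition of MDM2 E3 ligase activity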
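Test system: stable mammalian line carrying autodegrading MDM2–luciferase fusion reporter; quantity: 2000 cells in each well; times: 4 h cell settling then 2 h compound exposure, 37 °C; detection: luminescence with SteadyLite reagent, 15 min at room temperature; evaluation: percent signal gain over controls, blank-subtracted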
TNF death inh – inhibitors of TNF-alpha triggered necroptosis, primary screen, cell-based, Jurkat FADD-/-, single concentration. hit rate 0.068% among 220,000. activation (protection from cell death), % at 10 µM. Jurkat FADD-/- TNF necroptosis rescue, ATP luminescence, 24 h; 0 = TNF only, 100 = no-TNF cells. AID 463075, 2010;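 active = activation, meaning protection from cell death, of at least 50% relative to plate controls; inactive = activation below 50%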;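 also: necroptosis triggered by 40 ng/mL TNF-alpha added together with compound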
Pf gametocyte – late stage P. falciparum gametocyte viability inhibitors, primary screen, ATP luminescence, HTS; P. falciparum stage V gametocytes, 24 h; inhibition, % at 10.9 µM; hit rate 0.065% among 150,000; AID 743093, 2013;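 active = inhibition above the mean plus 3 SD of compounds within the control limits, set per campaign, cut at about 38% in these data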
zVAD necrop conf – inhibitors of zVAD-triggered necroptosis in L929, confirmation, L929 cells, duplicate runs | activation (protection from necroptosis), % at 10 µM | shares compounds with L929 necroptosis | hit rate 16% among 760 | L929 zVAD-induced necroptosis rescue, ATP luminescence, 24 h;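 active = mean protection from necroptosis of at least 50% over duplicate tests; inactive = mean protection below 50%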
Of the large screens only hits and unclear results are named; the others gave an inactive call (follow-up assays come after a bar, where shown). In the library only some 0.58% were active in any assay of this set; here they are far more common.

CCSc1nc2ccccc2n1C(=O)/C=C/c1ccc(OC)c(OC)c1	Mdm2 ligase inh 64.6 (no result: Pf gametocyte)
CN(C)CCN(CC1CCCN(Cc2ccccc2F)C1)C(=O)c1ccc(Cl)cc1 (stereo not given)	none (no result: L929 necroptosis, Rad51 HR inh, Mdm2 ligase inh, TNF death inh)
Cn1c(=O)n(C)c2cc(/C=N/NC(N)=S)ccc21	none (no result: Pf gametocyte)
Cc1ccc(C(=O)NCCCc2ccccc2)s1	none (no result: Rad51 HR inh, Pf gametocyte)
CCOc1ccc(/C=N/Nc2ccccn2)cc1OC	L929 necroptosis 80 | zVAD necrop conf inactive
O=C(Nc1nccs1)c1ccc(S(=O)(=O)N2CCCCC2)cc1	L929 necroptosis 104, TNF death inh 52 (no result: Pf gametocyte) | zVAD necrop conf 77
COc1ccc(OCc2nnc(NC(=O)Nc3ccccc3F)s2)cc1	L929 necroptosis 83 (no result: Mdm2 ligase inh) | zVAD necrop conf inactive
OCC1(Cc2ccccc2)CCN(Cc2cnc(-c3ccc(Cl)cc3)nc2)CC1	Pf gametocyte 42.4
Nn1cnn(Cc2ccccc2)c1=S	L929 necroptosis 88.0 | zVAD necrop conf inactive
CC1=Nc2cccc([N+](=O)[O-])c2NC(=O)C1	none
O=C(CCC(=O)N1CCN(c2ccccn2)CC1)Nc1nnc(C(F)(F)F)s1	none (no result: Rad51 HR inh)
COCCn1c(=NC(=O)/C=C/c2ccccc2)sc2cc(NC(C)=O)ccc21	L929 necroptosis 80.5 | zVAD necrop conf inactive
CCn1c(=O)c(C(=O)NNS(=O)(=O)c2ccc(Br)cc2)c(O)c2ccccc21	none
N#Cc1c(Cl)cccc1Oc1ccc(S(=O)(=O)Nc2ccccc2)cc1	none
Cn1c(N)c(C(=O)Nc2ccc(-c3ccccc3)cc2)sc1=S	none
Cc1ccc(NC(=O)c2ccccc2)cc1-n1cnnn1	L929 necroptosis 75.2 | zVAD necrop conf inactive
O=C(CSc1ncn(-c2ccccc2)n1)Nc1nncs1	none
C=CCN(c1ccccc1)S(=O)(=O)c1ccc(Cl)c(C(=O)OCC(=O)N(C)C2CCS(=O)(=O)C2)c1 (stereo not given)	none
Cc1ccc2c(C)nc(Nc3nc(CSc4nc5ccccc5[nH]4)cc(=O)[nH]3)nc2c1	L929 necroptosis 87.0 | zVAD necrop conf 52.8
O=C1COc2ccc(-c3csc(NCC4CCCO4)n3)cc2N1 (stereo not given)	none
CC(C(=O)Nc1nncs1)N1C(=O)C2C3C=CC(C3)C2C1=O (stereo not given)	L929 necroptosis 78 | zVAD necrop conf inactive
O=C(Nc1nc(-c2ccccn2)cs1)c1ccc(Br)s1	Mdm2 ligase inh 44.9
Cn1nnnc1SCc1ccc(Cl)cc1	L929 necroptosis 83 | zVAD necrop conf inactive
CCC1(C)Nc2ccccc2C(=O)N1O (stereo not given)	Rad51 HR inh 40.7 (no result: Pf gametocyte)
CCCC(=O)Nc1nc2ccc(OC)cc2s1	none (no result: Pf gametocyte)
O=C(C1=NNCC1c1ccc(Cl)cc1)C1CO1 (stereo not given)	L929 necroptosis 89, TNF death inh 57 (no result: Rad51 HR inh, Mdm2 ligase inh) | zVAD necrop conf 94
O=C1/C(=C/c2cccnc2)CC/C1=C\c1cccnc1	none
Fc1ccc(NC(=S)N2CCCC(c3ccccc3)=N2)cc1	none
Cc1ccccc1NC(=O)Cc1nnc(NC(=O)Nc2ccccc2F)s1	none
COc1ccc2nc(NC(=O)CCNC(=O)c3ccccc3Cl)sc2c1	L929 necroptosis 78.0 | zVAD necrop conf inactive
O=C1OCC2OC(O)C(O)C(O)C2OC(=O)c2cc(O)c(O)c(O)c2-c2c(O)c(O)c3oc(=O)c4c(c(O)c(O)c5oc(=O)c2c3c54)-c2c1cc(O)c(O)c2O (stereo not given)	Rad51 HR inh 68 (no result: Pf gametocyte)
O=S(=O)(c1ccc(Br)cc1)c1cnc2ccccc2n1	none
CC1(C)CC(=O)C=C(NCc2ccccc2)C1	none
